# Screens as filed in PubChem.
# An excerpt weighted towards active compounds, which were near 3.1% of everything screened.
# KCNK3 inh: human KCNK3 channel inhibition, primary screen. CHO-KCNK3 thallium flux, FluxOR fluorescence; stronger effect = lower value. B-score at 10 µM. hit rate 0.84% among 340,000. AID 602410;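 active = B-score under library mean minus 4 SD, starting fluorescence ratio at most library mean plus 5 SD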;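 note: more negative B-score means stronger inhibition of thallium flux through KCNK3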
# KCNK9 inh: human KCNK9 channel inhibition | Q9NPC2 | HEK293 KCNK9, FluxOR thallium flux fluorescence; stronger effect = lower value | B-score at 10 µM | hit rate 1.2% among 310,000 | AID 488922;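 active = ratio B-score over 3 SD below the library mean, with starting fluorescence within 5 SD of its mean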;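 note: negative B-score means less thallium flux so channel inhibition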
# hERG protect: compounds protecting human hERG from proarrhythmic drug block; CHO-hERG, FluxOR thallium flux, dofetilide IC70 present; activation (rescue from dofetilide block), less the hit threshold, % at 10 µM; hit rate 0.51% among 310,000;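 active = activation above the mean of controls blocked by dofetilide plus 5 SD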;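 note: thallium influx through hERG after potassium depolarization seen as dye fluorescence rise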
# Target sequence (Q12809 whole entry, looked up): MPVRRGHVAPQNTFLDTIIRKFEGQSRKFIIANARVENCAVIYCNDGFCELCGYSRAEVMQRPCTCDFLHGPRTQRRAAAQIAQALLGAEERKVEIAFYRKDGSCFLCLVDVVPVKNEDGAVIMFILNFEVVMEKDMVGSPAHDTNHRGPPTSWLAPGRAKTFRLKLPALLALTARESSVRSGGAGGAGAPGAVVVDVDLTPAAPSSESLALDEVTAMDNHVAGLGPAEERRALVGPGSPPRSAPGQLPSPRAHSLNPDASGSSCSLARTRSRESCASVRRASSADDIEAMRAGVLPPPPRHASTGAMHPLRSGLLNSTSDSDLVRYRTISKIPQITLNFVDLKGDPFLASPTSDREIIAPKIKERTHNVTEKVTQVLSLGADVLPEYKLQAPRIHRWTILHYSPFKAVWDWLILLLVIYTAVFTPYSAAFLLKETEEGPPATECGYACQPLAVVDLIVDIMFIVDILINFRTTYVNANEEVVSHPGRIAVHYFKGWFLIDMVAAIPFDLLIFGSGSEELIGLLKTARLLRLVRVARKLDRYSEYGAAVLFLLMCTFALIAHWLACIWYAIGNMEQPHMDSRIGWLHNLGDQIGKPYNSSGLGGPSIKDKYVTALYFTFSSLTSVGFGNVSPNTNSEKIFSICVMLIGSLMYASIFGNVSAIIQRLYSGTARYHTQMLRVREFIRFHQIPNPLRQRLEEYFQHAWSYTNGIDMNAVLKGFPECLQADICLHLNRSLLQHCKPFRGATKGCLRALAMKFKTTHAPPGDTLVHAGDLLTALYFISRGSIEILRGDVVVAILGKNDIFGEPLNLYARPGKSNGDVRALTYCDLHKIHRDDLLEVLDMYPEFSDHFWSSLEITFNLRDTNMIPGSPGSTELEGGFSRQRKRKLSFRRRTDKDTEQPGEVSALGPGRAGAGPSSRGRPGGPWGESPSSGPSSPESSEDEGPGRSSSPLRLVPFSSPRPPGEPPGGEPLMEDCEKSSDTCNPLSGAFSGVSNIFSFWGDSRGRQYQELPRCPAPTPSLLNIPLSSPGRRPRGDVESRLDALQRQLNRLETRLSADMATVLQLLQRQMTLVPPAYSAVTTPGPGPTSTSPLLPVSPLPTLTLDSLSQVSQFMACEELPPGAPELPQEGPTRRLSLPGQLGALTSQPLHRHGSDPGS
# KCNQ1 block: blocks the human KCNQ1 potassium channel | AID 2642 | P51787 | B-score at 10 µM | CHO-K1 KCNQ1, FluxOR thallium flux fluorescence; stronger effect = higher value | hit rate 1.3% among 310,000;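 active = compounds whose thallium flux B-score, printed positive for inhibition, exceeds three library SD while starting fluorescence stays within three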;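 note: channel opened by potassium depolarization with thallium stimulus after 20 min compound exposure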
# KCNQ1 act: human KCNQ1 channel potentiation or activation | CHO-K1 KCNQ1, thallium flux FluxOR fluorescence; stronger effect = higher value | B-score at 10 µM | hit rate 0.35% among 310,000;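 active = fluorescence ratio B-score, a plate-corrected score, at least three library SD, with initial intensity B-score within 5 SD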
#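 Medium – assay buffer, equal DMSO in all wells · Material – CHO-K1 cell line with stable KCNQ1 potassium channel expression · Signal – kinetic FluxOR thallium fluorescence, 10-s 1-Hz baseline, 110-s post-stimulus read · Compound – single concentration per compound, DMSO matched to controls · Schedule – 37 °C overnight plating, 90-min dark dye load, 20-min compound pretreatment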
# * hit, by the source's call; i = inactive; . = no result given.
SMILES,KCNK3 inh,KCNK9 inh,hERG protect,KCNQ1 block,KCNQ1 act
CCC(C)c1ccccc1NC(=O)c1cc2cccc([N+](=O)[O-])c2[nH]1 (stereo unspecified),i,i,-10.9,8*,i
Cc1cc(C)nc(SCC(=O)Nc2ncc(Cc3cccc(Cl)c3Cl)s2)n1,i,i,-10.6,i,i
Cc1ccc2c(c1)N(CC(=O)N1CCc3ccccc3C1)C(=O)CO2,i,i,-8.9,i,i
O=C(COc1ccc(Br)cc1CNC1CCCCC1)NCCc1ccccc1,i,i,-14.5,8*,i
O=c1cc(CN2CCN(C/C=C/c3ccccc3)CC2)c2cc(O)c(-c3ccccc3)cc2o1,i,i,-10.2,i,i
Oc1cccc(Nc2nc(NCC3CCCO3)c3ccccc3n2)c1 (stereo unspecified),i,i,-37.7,9*,i
O=c1[nH]c(C2CCCN(S(=O)(=O)c3ccccc3F)C2)nc2c1nnn2Cc1ccccc1Cl (stereo unspecified),i,i,-8.7,i,i
O=C(Nc1ccc(S(=O)(=O)N2CCCC2)cc1)C1CCCN1C(=O)c1cccs1 (stereo unspecified),i,i,-6.6,i,i
Fc1ccc(C2CC(c3ccco3)=NN2c2ccccc2)cc1 (stereo unspecified),i,-7.91*,-16.6,7*,i
CC(C)NC(=O)N(C)C[C@H]1Oc2ccc(NC(=O)c3ccncc3)cc2C(=O)N([C@H](C)CO)C[C@@H]1C,i,.,.,.,.
O=C1C=C(c2ccccc2)OC(=O)C1C(=O)c1ccccc1 (stereo unspecified),i,i,5.4*,i,i
COc1ccc(CNC(=O)C[C@H]2C(=O)N(Cc3ccccc3)C[C@@H]2Cc2ccccc2)cc1,i,i,-2.9,i,i
Cc1cnc(C(=O)N2CCc3c([nH]c4ccccc34)C2c2ccc(F)cc2)cn1 (stereo unspecified),i,i,-0.1,i,i
O=C1CN(S(=O)(=O)c2cccc(Cl)c2Cl)CCN1,i,.,.,.,.
CCN(CC(=O)Nc1ccc(NC(C)=O)cc1)C(=O)c1cc(CN2C(=O)c3ccccc3C2=O)ccc1OC,i,i,-14.3,i,i
O=C(COc1ccc(Cl)cc1Cl)N(Cc1ccco1)C1CCS(=O)(=O)C1 (stereo unspecified),i,-6.96*,-2.1,i,i
CSc1ncccc1C(=O)NC(C)CCc1ccccc1 (stereo unspecified),i,i,-2.3,i,i
COc1cccc(NC(=O)NCC2CCN(Cc3ccc(F)cc3)CC2)c1,i,i,-5.8,i,8*
COC(=O)c1cccc(F)c1C(=O)c1cccc2ccccc12,i,.,.,.,.
CC(OC(=O)[C@H](C)NC(=O)c1ccccc1Cl)C(=O)NCc1ccc2c(c1)OCO2 (stereo partly specified),i,i,-13.7,i,i
O=C(CN1C(=O)NC2(CCCCC2)C1=O)NCCc1ccc(Cl)cc1Cl,i,.,.,.,.
S=C(NCCc1ccccc1)N/N=C/c1c(Cl)cccc1Cl,i,i,11.0*,i,i
COc1ccccc1NC(=O)c1ccc2c(c1)CCN2S(C)(=O)=O,i,i,-4.9,i,i
COc1ccc(OCC(=O)NNC(=O)c2ccccc2OCc2c(C)noc2C)cc1,i,-7.48*,-15.3,i,i
CCCn1nc(C(=O)N2CCN(S(=O)(=O)c3ccc(C)c(C)c3)CC2)c2ccccc2c1=O,-9.51*,.,.,.,.
SMILES,KCNK3 inh,KCNK9 inh,hERG protect,KCNQ1 block,KCNQ1 act
COc1ccc2nc(/N=C/c3c(C)[nH]n(-c4ccc(C)cc4C)c3=O)sc2c1,i,i,56.3*,i,28*
Cc1sc2nc(CN3CCOCC3)[nH]c(=S)c2c1C,i,i,52.5*,i,43*
COc1cc(C2Nc3ccccc3C(=O)N2c2ccccc2)ccc1O (stereo unspecified),i,i,-2.6,i,i
CCC(Oc1ccccc1)C(=O)Nc1ccc(S(=O)(=O)N2CCOCC2)cc1 (stereo unspecified),i,i,5.0*,i,i
Cc1ccc(/C=C2\SC(=S)N(CCC(=O)N3CCOCC3)C2=O)cc1,i,i,-6.1,i,i
O=S(=O)(CCSc1ccccn1)c1nc2ccccc2s1,i,i,-17.7,6*,i
